ChEMBL document CHEMBL1914381, “New spirocyclic Δ²-isoxazoline derivatives related to selective agonists of α7 neuronal nicotinic acetylcholine receptors” (Eur J Med Chem, 2011)

target: Neuronal acetylcholine receptor; alpha4/beta2 (Rattus norvegicus, UniProt P09483+P12390); test: Displacement of [3H]epibatidine from alpha4beta2 nAChR in rat cortical membranes by beta counting relative to acetylcholine; type: cell membranes, Membrane; conditions: not given
In short: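 Rat cortex membranes pre-incubated with […] to block α7 sites. Then 30 min r.t. with test compound (10 pM–10 mM), then overnight at 4 °C with 0.075 nM [3H]epibatidine. Nonspecific binding with 100 nM unlabelled epibatidine. Filtered on PEI-soaked GF/C filters and washed; beta counting. Ki fitted from three competition experiments by non-linear least squares; >100 mM when no inhibition up to 100 mM.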

Chain of Neuronal acetylcholine receptor; alpha4/beta2 (P09483 whole entry): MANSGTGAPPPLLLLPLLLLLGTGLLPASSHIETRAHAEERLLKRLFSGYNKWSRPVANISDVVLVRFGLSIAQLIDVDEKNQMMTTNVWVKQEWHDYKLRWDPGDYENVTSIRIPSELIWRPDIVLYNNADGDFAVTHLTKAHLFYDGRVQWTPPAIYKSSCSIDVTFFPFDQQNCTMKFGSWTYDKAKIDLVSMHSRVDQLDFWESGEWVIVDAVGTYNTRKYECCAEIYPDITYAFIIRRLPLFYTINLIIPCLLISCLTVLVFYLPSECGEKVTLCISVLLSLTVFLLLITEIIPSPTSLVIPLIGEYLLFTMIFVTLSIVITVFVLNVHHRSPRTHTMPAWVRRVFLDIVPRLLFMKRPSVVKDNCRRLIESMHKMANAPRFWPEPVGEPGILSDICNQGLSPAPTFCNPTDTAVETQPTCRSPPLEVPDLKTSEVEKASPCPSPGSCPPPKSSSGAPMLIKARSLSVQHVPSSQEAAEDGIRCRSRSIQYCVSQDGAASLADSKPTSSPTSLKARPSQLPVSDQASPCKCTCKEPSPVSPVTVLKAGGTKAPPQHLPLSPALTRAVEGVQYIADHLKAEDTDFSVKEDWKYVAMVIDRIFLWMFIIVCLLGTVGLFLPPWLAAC
Chain of Neuronal acetylcholine receptor; alpha4/beta2 (P12390 whole entry): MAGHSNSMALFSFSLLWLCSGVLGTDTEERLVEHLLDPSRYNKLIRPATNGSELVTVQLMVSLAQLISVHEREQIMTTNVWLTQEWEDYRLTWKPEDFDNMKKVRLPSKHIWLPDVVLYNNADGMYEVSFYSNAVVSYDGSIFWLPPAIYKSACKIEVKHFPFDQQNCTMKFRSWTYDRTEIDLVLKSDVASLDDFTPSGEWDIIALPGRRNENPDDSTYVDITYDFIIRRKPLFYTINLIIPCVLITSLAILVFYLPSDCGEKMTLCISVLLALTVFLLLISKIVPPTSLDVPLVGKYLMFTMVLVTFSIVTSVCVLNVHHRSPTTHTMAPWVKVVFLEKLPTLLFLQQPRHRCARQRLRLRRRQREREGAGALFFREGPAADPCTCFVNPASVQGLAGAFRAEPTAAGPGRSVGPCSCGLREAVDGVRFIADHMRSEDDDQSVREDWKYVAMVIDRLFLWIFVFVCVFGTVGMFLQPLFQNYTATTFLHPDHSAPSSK

Compared with `BrC1=NOC2(C1)CN1CCC2CC1` (racemic), `BrC1=NOC2(C1)CN1CCC2C1` (racemic) is 7.8-fold higher in Ki: 0.64 µM for the first, 5 µM for the second.

Going from `COC1=NOC2(C1)CN1CCC2CC1` (racemic) to `COC1=NOC2(C1)CN1CCC2C1` (racemic), the Ki rises from 7.9 µM to 16 µM (2-fold).

Compared with `c1ccc(C2=NOC3(C2)CN2CCC3CC2)cc1` (racemic), `c1ccc(C2=NOC3(C2)CN2CCC3C2)cc1` (racemic) is 2.4-fold higher in Ki: 22 µM for the first, 53 µM for the second. The first binds more tightly here.

`C[N+]12CCC(CC1)C1(CC(Br)=NO1)C2` (racemic) and `C[N+]12CCC(C1)C1(CC(Br)=NO1)C2` (racemic) are within 1.5-fold of each other in Ki: 32.5 µM for the first, 22 µM for the second.

First: COC1=NOC2(C1)C[N+]1(C)CCC2CC1 (racemic)
Second: COC1=NOC2(C1)C[N+]1(C)CCC2C1 (racemic)
The Ki of the first is 8.8-fold higher: 175 µM for the first, 20 µM for the second.

First: C[N+]12CCC(C1)C1(CC(c3ccccc3)=NO1)C2 (racemic)
Second: C[N+]1(C)CCCC2(CC(c3ccccc3)=NO2)C1 (racemic)
The Ki of the first is lower: 38 µM for the first, over 100 µM for the second.

First: CN1CCCC2(CC(Br)=NO2)C1 (racemic)
Second: COC1=NOC2(CCCN(C)C2)C1 (racemic)
The Ki of the first is lower: 44 µM for the first, over 100 µM for the second.

`CN1CCCC2(CC(c3ccccc3)=NO2)C1` (racemic) and `c1ccc(C2=NOC3(CCCNC3)C2)cc1` (racemic) cannot be ordered by Ki: over 100 µM for the first, over 100 µM for the second.

Compared with `C[N+]1(C)CCCC2(CC(Br)=NO2)C1` (racemic), `COC1=NOC2(CCC[N+](C)(C)C2)C1` (racemic) is 1.9-fold higher in Ki: 50 µM for the first, 94 µM for the second. The first binds more tightly here.

Going from `BrC1=NOC2(CCCNC2)C1` (racemic) to `COC1=NOC2(CCCNC2)C1` (racemic), the Ki rises from 58 µM to over 100 µM. The first binds more tightly here.

target: Neuronal acetylcholine receptor subunit alpha-7 (Homo sapiens, UniProt P36544); test: Agonist activity at human alpha7 nAChR expressed in rat GH4C1 cells assessed as maximal electric current amplitude at 1 mM by whole-cell patch clamp electrophysiology assay relative to acetylcholine; type: functional, cell-based, GH4-C1; conditions: not given
Sequence (P36544 whole entry, the tested form may be a part): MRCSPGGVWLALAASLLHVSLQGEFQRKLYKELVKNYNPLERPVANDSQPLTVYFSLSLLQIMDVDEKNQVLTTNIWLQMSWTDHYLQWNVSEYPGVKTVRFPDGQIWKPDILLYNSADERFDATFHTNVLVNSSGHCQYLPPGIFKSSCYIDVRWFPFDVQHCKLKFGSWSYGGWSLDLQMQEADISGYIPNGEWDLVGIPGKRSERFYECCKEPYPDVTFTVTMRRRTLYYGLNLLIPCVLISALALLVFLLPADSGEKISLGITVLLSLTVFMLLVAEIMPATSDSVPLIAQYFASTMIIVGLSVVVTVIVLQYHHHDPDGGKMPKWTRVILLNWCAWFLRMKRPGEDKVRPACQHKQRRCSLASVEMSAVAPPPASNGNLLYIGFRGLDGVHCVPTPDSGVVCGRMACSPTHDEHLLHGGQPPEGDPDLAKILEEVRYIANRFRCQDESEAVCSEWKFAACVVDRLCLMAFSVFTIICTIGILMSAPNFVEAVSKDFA
In short: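 GH4C1 cells stably transfected with human α7 subunit; whole-cell patch clamp, holding potential −70 mV, fast gravity-driven perfusion exchanger. Compound applied at 1 mM; current amplitude normalized to that from ACh 1 mM on the same cell. n = 8–12 cells.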

`BrC1=NOC2(C1)CN1CCC2C1` (racemic) was tested, and the EC50 was 84.1 µM.

same assay, conditions: GH4-C1

Going from `BrC1=NOC2(C1)CN1CCC2C1` (racemic) to `COC1=NOC2(CCCN(C)C2)C1` (racemic), the Activity falls from 76% to 7%.

Work on `C[N+]1(C)CCCC2(CC(c3ccccc3)=NO2)C1` (racemic) yielded an Activity of 26%.

target: Neuronal acetylcholine receptor; alpha3/beta4 (Homo sapiens, UniProt P30926+P32297); test: Displacement of [3H]epibatidine from alpha3beta4 nAChR expressed in human HEK293 cells by beta liquid scintillation counting; type: cell-based; conditions: not given
Sequence (P30926 whole entry): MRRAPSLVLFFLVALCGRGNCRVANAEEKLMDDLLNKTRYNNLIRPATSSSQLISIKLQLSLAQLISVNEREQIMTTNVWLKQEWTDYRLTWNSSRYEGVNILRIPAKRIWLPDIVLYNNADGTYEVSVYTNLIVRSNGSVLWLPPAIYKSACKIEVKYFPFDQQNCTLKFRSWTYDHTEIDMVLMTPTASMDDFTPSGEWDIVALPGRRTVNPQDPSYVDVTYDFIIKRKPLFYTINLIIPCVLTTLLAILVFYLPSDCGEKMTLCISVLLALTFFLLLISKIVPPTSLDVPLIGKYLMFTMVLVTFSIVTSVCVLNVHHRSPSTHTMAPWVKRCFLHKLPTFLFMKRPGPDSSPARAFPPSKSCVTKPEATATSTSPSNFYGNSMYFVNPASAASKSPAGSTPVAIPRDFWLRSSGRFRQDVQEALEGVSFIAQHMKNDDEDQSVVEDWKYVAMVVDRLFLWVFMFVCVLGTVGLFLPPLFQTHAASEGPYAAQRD
Sequence (P32297 whole entry): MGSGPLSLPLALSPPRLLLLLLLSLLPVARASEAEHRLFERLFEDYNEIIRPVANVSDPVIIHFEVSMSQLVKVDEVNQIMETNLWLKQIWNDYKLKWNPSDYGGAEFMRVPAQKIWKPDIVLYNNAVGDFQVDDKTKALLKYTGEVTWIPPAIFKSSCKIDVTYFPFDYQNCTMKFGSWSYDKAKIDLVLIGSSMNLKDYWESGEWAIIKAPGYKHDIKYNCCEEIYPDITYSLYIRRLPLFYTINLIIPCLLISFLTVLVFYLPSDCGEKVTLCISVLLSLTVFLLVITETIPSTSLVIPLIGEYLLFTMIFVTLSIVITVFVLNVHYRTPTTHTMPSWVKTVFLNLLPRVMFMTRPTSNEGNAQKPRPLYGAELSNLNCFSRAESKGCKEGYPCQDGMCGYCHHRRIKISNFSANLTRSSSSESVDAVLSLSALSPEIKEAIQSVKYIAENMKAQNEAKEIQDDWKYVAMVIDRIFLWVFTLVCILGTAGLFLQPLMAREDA
In short: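 HEK 293 cells transiently transfected with α3 and β4 cDNAs by JetPEI and harvested after 48 h. Compound pre-incubated 5 min, then overnight at 4 °C with 0.25 nM [3H]epibatidine in Tris-HCl pH 7 buffer with 2 mg/ml BSA. Nonspecific binding with 100 nM cold epibatidine. Cells washed seven times with ice-cold PBS; liquid scintillation counting.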

Going from `BrC1=NOC2(C1)CN1CCC2C1` (racemic) to `COC1=NOC2(C1)CN1CCC2C1` (racemic), the Ki rises from 13 µM to 46 µM (3.5-fold).

First: c1ccc(C2=NOC3(C2)CN2CCC3C2)cc1 (racemic)
Second: c1ccc(C2=NOC3(CCCNC3)C2)cc1 (racemic)
The Ki of the first is 2.7-fold lower: 16 µM for the first, 43 µM for the second. The first binds more tightly here.

`COC1=NOC2(CCCN(C)C2)C1` (racemic) and `COC1=NOC2(CCCNC2)C1` (racemic) are within 1.5-fold of each other in Ki: 91 µM for the first, 75 µM for the second.

With `C[N+]1(C)CCCC2(CC(c3ccccc3)=NO2)C1` (racemic) the Ki was 6.6 µM.

target: Neuronal acetylcholine receptor subunit alpha-7 (Rattus norvegicus, UniProt Q05941); test: Displacement of [125I]-alpha-bungarotoxin from alpha7 nAChR in rat cortical membranes by gamma counting; type: cell membranes, Membrane; conditions: not given
Sequence (Q05941 whole entry): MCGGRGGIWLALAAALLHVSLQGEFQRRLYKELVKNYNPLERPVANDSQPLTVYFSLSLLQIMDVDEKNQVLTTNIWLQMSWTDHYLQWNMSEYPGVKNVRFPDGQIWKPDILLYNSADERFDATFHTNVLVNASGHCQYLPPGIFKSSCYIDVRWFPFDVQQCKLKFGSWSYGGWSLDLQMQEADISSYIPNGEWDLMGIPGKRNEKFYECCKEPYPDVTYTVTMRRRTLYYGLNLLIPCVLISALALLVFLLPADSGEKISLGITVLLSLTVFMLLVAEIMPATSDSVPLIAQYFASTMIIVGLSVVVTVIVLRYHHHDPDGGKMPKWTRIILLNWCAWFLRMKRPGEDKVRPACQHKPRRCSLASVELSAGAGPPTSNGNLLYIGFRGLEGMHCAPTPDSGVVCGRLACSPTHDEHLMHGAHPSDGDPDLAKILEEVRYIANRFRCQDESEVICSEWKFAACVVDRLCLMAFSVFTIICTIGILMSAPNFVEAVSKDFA
In short: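 Rat cortex membranes (two rats per experiment, homogenized and centrifuged twice at 60,000g) in Tris-HCl buffer pH 7 with protease inhibitors. Pre-incubated 30 min r.t. with test compound (10 pM–10 mM), then overnight at r.t. with 1 nM [125I]α-bungarotoxin. Nonspecific binding with […]. Filtered on polyethylenimine-soaked GF/C filters; gamma counting. Ki fitted from three competition experiments by non-linear least squares; >100 mM when no inhibition up to 100 mM.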

Compared with `BrC1=NOC2(C1)CN1CCC2CC1` (racemic), `BrC1=NOC2(C1)CN1CCC2C1` (racemic) is 17-fold higher in Ki: 0.0135 µM for the first, 0.23 µM for the second. The first binds more tightly here.

Compared with `COC1=NOC2(C1)CN1CCC2CC1` (racemic), `COC1=NOC2(C1)CN1CCC2C1` (racemic) is 30-fold higher in Ki: 0.0142 µM for the first, 0.42 µM for the second.

Compared with `c1ccc(C2=NOC3(C2)CN2CCC3CC2)cc1` (racemic), `c1ccc(C2=NOC3(C2)CN2CCC3C2)cc1` (racemic) is 140-fold higher in Ki: 0.025 µM for the first, 3.6 µM for the second.

Compared with `C[N+]12CCC(CC1)C1(CC(Br)=NO1)C2` (racemic), `C[N+]12CCC(C1)C1(CC(Br)=NO1)C2` (racemic) is 57-fold higher in Ki: 0.109 µM for the first, 6.2 µM for the second. The first binds more tightly here.

Compared with `COC1=NOC2(C1)C[N+]1(C)CCC2CC1` (racemic), `COC1=NOC2(C1)C[N+]1(C)CCC2C1` (racemic) is 32-fold higher in Ki: 0.0914 µM for the first, 2.9 µM for the second.

First: C[N+]12CCC(C1)C1(CC(c3ccccc3)=NO1)C2 (racemic)
Second: C[N+]1(C)CCCC2(CC(c3ccccc3)=NO2)C1 (racemic)
The Ki of the first is 7.3-fold higher: 5.1 µM for the first, 0.7 µM for the second. The second binds more tightly here.

`CN1CCCC2(CC(Br)=NO2)C1` (racemic) and `COC1=NOC2(CCCN(C)C2)C1` (racemic) are within 1.5-fold of each other in Ki: 6.6 µM for the first, 5.5 µM for the second.

Compared with `CN1CCCC2(CC(c3ccccc3)=NO2)C1` (racemic), `c1ccc(C2=NOC3(CCCNC3)C2)cc1` (racemic) is 6.7-fold lower in Ki: 30 µM for the first, 4.5 µM for the second.

Going from `C[N+]1(C)CCCC2(CC(Br)=NO2)C1` (racemic) to `COC1=NOC2(CCC[N+](C)(C)C2)C1` (racemic), the Ki rises from 3.7 µM to 13 µM (3.5-fold). The first binds more tightly here.

`BrC1=NOC2(CCCNC2)C1` (racemic) and `COC1=NOC2(CCCNC2)C1` (racemic) are within 1.5-fold of each other in Ki: 4.3 µM for the first, 3.7 µM for the second.
